Assay results: ChEMBL document CHEMBL1147176, “Synthesis of S-dialkylarsino-3-mercapto-1,2-propanediols and evaluation of their anticancer activity” (2007)

Columns and labels:
Type in all cases: functional
OVCAR-4 = assay: Anticancer activity against human OVCAR4 cells assessed as growth inhibition
How it was run: (§1)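 NCI in vitro disease-oriented human tumor cell screen, about 60 lines. Growth inhibition read as pGI50, the -log of the molar concentration inhibiting 50% net cell growth. A mean graph midpoint is the arithmetic mean over all tested lines. Where the effect was not reached within the concentration interval, the highest tested concentration was used.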

RXF 393 = assay: Anticancer activity against human RXF393 cells assessed as growth inhibition; how it was run: as §1
CCRF-CEM = assay: Anticancer activity against human CCRF-CEM cells assessed as growth inhibition; how it was run: as §1
SR = assay: Anticancer activity against human SR cells assessed as growth inhibition; how it was run: as §1
HCT-15 = assay: Anticancer activity against human HCT15 cells assessed as growth inhibition; how it was run: as §1
OVCAR-3 = assay: Anticancer activity against human OVCAR-3 cells assessed as growth inhibition; how it was run: as §1
SF-539 = assay: Anticancer activity against human SF539 cells assessed as growth inhibition; how it was run: as §1
U-251 = assay: Anticancer activity against human U251 cells assessed as growth inhibition
How it was run: (§2)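 The value is GI50, the molar concentration causing 50% inhibition of net cell growth, reported as pGI50 (−log molar).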

MDA-MB-435 = assay: Anticancer activity against human MDA-MB435 cells assessed as growth inhibition; how it was run: as §1
DU-145 = assay: Anticancer activity against human DU145 cells assessed as growth inhibition; how it was run: as §1
HCT-116 = assay: Anticancer activity against human HCT116 cells assessed as growth inhibition; how it was run: as §1
SK-MEL-28 = assay: Anticancer activity against human SK-MEL-28 cells assessed as growth inhibition; how it was run: as §1
HCC 2998 = assay: Anticancer activity against human HCC2998 cells assessed as growth inhibition; how it was run: as §1
HOP-92 = assay: Anticancer activity against human HOP92 cells assessed as growth inhibition; how it was run: as §1
M14 = assay: Anticancer activity against human M14 cells assessed as growth inhibition; how it was run: as §1
COLO 205 = assay: Anticancer activity against human COLO 205 cells assessed as growth inhibition; how it was run: as §1
UO-31 = assay: Anticancer activity against human UO31 cells assessed as growth inhibition; how it was run: as §2
Malme-3M = assay: Anticancer activity against human MALME3M cells assessed as growth inhibition; how it was run: as §1
RPMI-8226 = assay: Anticancer activity against human RPMI8226 cells assessed as growth inhibition; how it was run: as §1
BT-549 = assay: Anticancer activity against human BT549 cells assessed as growth inhibition; how it was run: as §1
TK-10 = assay: Anticancer activity against human TK10 cells assessed as growth inhibition; how it was run: as §1
K562 = assay: Anticancer activity against human K562 cells assessed as growth inhibition; how it was run: as §1
T47D = assay: Anticancer activity against human T47D cells assessed as growth inhibition; how it was run: as §1
OVCAR-8 = assay: Anticancer activity against human OVCAR8 cells assessed as growth inhibition; how it was run: as §1
NCI-H322M = assay: Anticancer activity against human NCI-H322M cells assessed as growth inhibition; how it was run: as §1
KM12 = assay: Anticancer activity against human KM12 cells assessed as growth inhibition; how it was run: as §1
CAKI-1 = assay: Anticancer activity against human CAKI1 cells assessed as growth inhibition; how it was run: as §1
ACHN = assay: Anticancer activity against human ACHN cells assessed as growth inhibition; how it was run: as §1
NCI-H460 = assay: Anticancer activity against human NCI-H460 cells assessed as growth inhibition; how it was run: as §1
HOP-62 = assay: Anticancer activity against human HOP62 cells assessed as growth inhibition; how it was run: as §1
MOLT-4 = assay: Anticancer activity against human MOLT4 cells assessed as growth inhibition; how it was run: as §1
EKVX = assay: Anticancer activity against human EKVX cells assessed as growth inhibition; how it was run: as §1
OVCAR-5 = assay: Anticancer activity against human OVCAR5 cells assessed as growth inhibition; how it was run: as §1
HL-60 = assay: Anticancer activity against human HL60(TB) cells assessed as growth inhibition; how it was run: as §1
NCI-H23 = assay: Anticancer activity against human NCI-H23 cells assessed as growth inhibition; how it was run: as §1
[1] = Anticancer activity against human HS 578T cells assessed as growth inhibition; how it was run: as §1
786-0 = assay: Anticancer activity against human 786-0 cells assessed as growth inhibition; details: read-out: Log LC50 (the source's name) (converted); how it was run: as §1
SF-295 = assay: Anticancer activity against human SF295 cells assessed as growth inhibition; how it was run: as §1
NCI-H522 = assay: Anticancer activity against human NCI-H522 cells assessed as growth inhibition; how it was run: as §1
SW-620 = assay: Anticancer activity against human SW620 cells assessed as growth inhibition; how it was run: as §1
SK-OV-3 = assay: Anticancer activity against human SK-OV3 cells assessed as growth inhibition; how it was run: as §1
A549 = assay: Anticancer activity against human A549/ATCC cells assessed as growth inhibition; how it was run: as §1
NCI-H226 = assay: Anticancer activity against human NCI-H226 cells assessed as growth inhibition; how it was run: as §1
NCI/ADR-RES = assay: Anticancer activity against human NCI/ADR-RES cells assessed as growth inhibition; how it was run: as §1
IGROV-1 = assay: Anticancer activity against human IGROV1 cells assessed as growth inhibition; how it was run: as §1
SF-268 = assay: Anticancer activity against human SF268 cells assessed as growth inhibition; how it was run: as §1
MCF7 = assay: Anticancer activity against human MCF7 cells assessed as growth inhibition; how it was run: as §1
HT-29 = assay: Anticancer activity against human HT29 cells assessed as growth inhibition; how it was run: as §1
SN12C = assay: Anticancer activity against human SN12C cells assessed as growth inhibition; how it was run: as §1
SNB-19 = assay: Anticancer activity against human SNB19 cells assessed as growth inhibition; how it was run: as §1
PC-3 = assay: Anticancer activity against human PC3 cells assessed as growth inhibition; how it was run: as §1
A498 = assay: Anticancer activity against human A498 cells assessed as growth inhibition; how it was run: as §1
[2] = read-out: Log LC50 (the source's name) (converted)

C[As](C)SCC(COC(=O)C(Cl)c1ccccc1)OC(=O)C(Cl)c1ccccc1 (configuration not stated)
GI50 (OVCAR-4): 1.26 µM | CC50 (OVCAR-4; [2]): > 100 µM | GI50 (RXF 393): 0.363 µM | CC50 (RXF 393; [2]): 36.3 µM | GI50 (CCRF-CEM): 0.302 µM | CC50 (CCRF-CEM; [2]): 32.4 µM | GI50 (SR): 1.41 µM | CC50 (SR; [2]): > 100 µM | GI50 (HCT-15): 0.38 µM | CC50 (HCT-15; [2]): > 100 µM | GI50 (OVCAR-3): 0.178 µM | CC50 (OVCAR-3; [2]): 3.24 µM | GI50 (SF-539): 3.63 µM | CC50 (SF-539; [2]): > 100 µM | GI50 (U-251): 6.31 µM | CC50 (U-251; [2]): > 100 µM | GI50 (MDA-MB-435): 0.209 µM | CC50 (MDA-MB-435; [2]): 28.8 µM | GI50 (DU-145): 4.27 µM | CC50 (DU-145; [2]): 58.9 µM | GI50 (HCT-116): 0.407 µM | CC50 (HCT-116; [2]): 4.9 µM | GI50 (SK-MEL-28): 0.603 µM | GI50 (HCC 2998): 1.55 µM | CC50 (HCC 2998; [2]): 8.13 µM | GI50 (HOP-92): 0.162 µM | CC50 (HOP-92; [2]): 40.7 µM | GI50 (M14): 0.603 µM | CC50 (M14; [2]): 34.7 µM | GI50 (COLO 205): 0.363 µM | CC50 (COLO 205; [2]): > 100 µM | GI50 (UO-31): 5.37 µM | CC50 (UO-31; [2]): > 100 µM | GI50 (Malme-3M): 0.0398 µM | CC50 (Malme-3M; [2]): 3.39 µM | GI50 (RPMI-8226): 0.316 µM | CC50 (RPMI-8226; [2]): > 100 µM | GI50 (BT-549): 2.45 µM | CC50 (BT-549; [2]): 64.6 µM | GI50 (TK-10): 0.112 µM | CC50 (TK-10; [2]): 2.69 µM | GI50 (K562): 0.0372 µM | CC50 (K562; [2]): 5.37 µM | GI50 (T47D): 5.89 µM | CC50 (T47D; [2]): 60.3 µM | GI50 (OVCAR-8): 4.07 µM | CC50 (OVCAR-8; [2]): > 100 µM | GI50 (NCI-H322M): 1.66 µM | CC50 (NCI-H322M; [2]): 32.4 µM | GI50 (KM12): 1.2 µM | CC50 (KM12; [2]): 30.9 µM | GI50 (CAKI-1): 0.347 µM | CC50 (CAKI-1; [2]): 30.2 µM | GI50 (ACHN): 0.759 µM | CC50 (ACHN; [2]): 38.9 µM | GI50 (NCI-H460): 5.75 µM | CC50 (NCI-H460; [2]): 79.4 µM | GI50 (HOP-62): 4.37 µM | CC50 (HOP-62; [2]): 40.7 µM | GI50 (MOLT-4): 0.347 µM | CC50 (MOLT-4; [2]): > 100 µM | GI50 (EKVX): 10.5 µM | CC50 (EKVX; [2]): > 100 µM | GI50 (OVCAR-5): 3.55 µM | CC50 (OVCAR-5; [2]): 37.2 µM | GI50 (HL-60): 0.162 µM | CC50 (HL-60; [2]): 8.51 µM | GI50 (NCI-H23): 0.741 µM | CC50 (NCI-H23; [2]): 22.9 µM | GI50 [1]: 6.17 µM | CC50 [1, 2]: > 100 µM | CC50 (786-0): 25.1 µM | GI50 (SF-295): 3.63 µM | CC50 (SF-295; [2]): 43.7 µM | GI50 (NCI-H522): 0.457 µM | CC50 (NCI-H522; [2]): > 100 µM | GI50 (SW-620): 0.617 µM | CC50 (SW-620; [2]): > 100 µM | GI50 (SK-OV-3): 0.646 µM | CC50 (SK-OV-3; [2]): > 100 µM | GI50 (A549): 3.72 µM | CC50 (A549; [2]): > 100 µM | GI50 (NCI-H226): 26.9 µM | CC50 (NCI-H226; [2]): 67.6 µM | GI50 (NCI/ADR-RES): 2.04 µM | CC50 (NCI/ADR-RES; [2]): 32.4 µM | GI50 (IGROV-1): 4.47 µM | CC50 (IGROV-1; [2]): > 100 µM | GI50 (SF-268): 3.16 µM | CC50 (SF-268; [2]): 56.2 µM | GI50 (MCF7): 0.372 µM | CC50 (MCF7; [2]): 67.6 µM | GI50 (HT-29): 0.813 µM | CC50 (HT-29; [2]): > 100 µM | GI50 (SN12C): 2.45 µM | CC50 (SN12C; [2]): 67.6 µM | GI50 (SNB-19): 11.5 µM | CC50 (SNB-19; [2]): 85.1 µM | GI50 (PC-3): 0.55 µM | CC50 (PC-3; [2]): 47.9 µM | GI50 (A498): 5.5 µM | CC50 (A498; [2]): 57.5 µM
